The source made the active and inactive calls. The rule behind the calls is not given here.
Tests used:
[1] = tested on: Trypanosoma brucei brucei; assay: Antitrypanosomal activity against bloodstream form of Trypanosoma brucei brucei after 72 hrs by alamar blue assay; type: functional
Summary of the method: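 Bloodstream-form T. b. brucei single marker S427 (S16) in HMI-9 + 10% hiFBS, seeded at 1 × 10^4 per mL. Increasing compound concentrations for 72 h at 37 °C, 5% CO2. Proliferation by alamarBlue fluorescence (ex 550/em 590 nm).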

Leishmania major = assay: Antileishmanial activity against Leishmania major MHOM/IL/80/Friedlin promastigotes after 72 hrs by MTT assay; type: functional
Summary of the method: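 L. major Friedlin promastigotes at 1 × 10^6 per mL, 72 h at 28 °C in modified RPMI-1640 + 10% hiFBS with increasing drug concentrations; proliferation by MTT, absorbance 540 nm.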

MRC5 = assay: Cytotoxicity against human MRC5 cells assessed as cell growth inhibition after 72 hrs by MTT assay; type: cell-based; conditions: MRC5, 72 h
Summary of the method: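 MRC5 cells in low-glucose DMEM + 10% hiFBS, seeded by trypsinization at 5000 cells/well with increasing compound concentrations. MTT read-out after 72 h at 37 °C. IC50 = 50% growth reduction versus untreated cells.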

Plasmodium falciparum = assay: Antimalarial activity against erythrocyte stage of Plasmodium falciparum 3D7 preincubated for 48 hrs followed by [3H]-hypoxanthine addition measured after 18 hrs by liquid scintillation counting; type: functional
Summary of the method: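 P. falciparum 3D7-infected erythrocytes (1.5% hematocrit, 0.6% parasitemia) in RPMI 1640 + 10% AB human serum, DMSO ≤0.25% final. After 48 h at 37 °C, 0.6 μCi [3H]-hypoxanthine added for 18 h. Cells harvested onto glass-fibre filters and counted by scintillation, with uninfected-erythrocyte background subtracted. IC50 = 50% growth inhibition.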

[2] = Selectivity index, ratio of IC50 for human MRC5 cells to IC50 for Leishmania major MHOM/IL/80/Friedlin promastigotes; type: toxicity; conditions: read-out: Ratio IC50
Summary of the method: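 SI is IC50(MRC-5)/IC50(parasite). L. major Friedlin promastigotes (1 × 10^6/mL) were exposed to increasing compound in modified RPMI-1640 + 10% hiFBS for 72 h at 28 °C, with MTT read at 540 nm. MRC5 cells (5000/well, low-glucose DMEM + 10% hiFBS) got increasing compound for 72 h at 37 °C, with MTT read-out. IC50 is versus untreated cells.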

[3] = Selectivity index, ratio of IC50 for human MRC5 cells to IC50 for bloodstream form of Trypanosoma brucei brucei; type: toxicity; conditions: read-out: Ratio IC50
Summary of the method: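 Ratio of IC50 in MRC-5 to IC50 in parasite. Bloodstream-form T. b. brucei single-marker S427 (1 × 10^4/mL, HMI-9 + 10% hiFBS) was exposed to increasing compound for 72 h at 37 °C, 5% CO2, with alamarBlue fluorescence (ex 550/em 590).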

[4] = Selectivity index, ratio of IC50 for human MRC5 cells to IC50 for erythrocyte stage of Plasmodium falciparum 3D7; type: toxicity; conditions: read-out: Ratio IC50
Danio rerio [5] = species on record: Danio rerio; assay: Acute toxicity in AB zebrafish embryo assessed as no observed effect concentration with mortality score of >20% at 100 uM after 96 hrs post-fertlization; conditions: in vivo
Summary of the method: (§1)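 AB-strain embryos, with abnormal ones discarded, were placed 20 per condition at 3 hpf into compound dilutions in 0.1% DMSO/E3 (0.01, 0.1, 1, 10, 100 μM) and kept at 28.5 °C to 96 hpf. Mortality was scored and LC50 fitted by sigmoidal curve. NOEC/LOEC took >20% mortality as the effect. Controls were 0.1% DMSO (triplicate) and DEAB.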

[6] = (§2) Acute toxicity in AB zebrafish embryo assessed as mortality after 96 hrs post-fertlization; design: species or system Danio rerio; conditions: AB, in vivo; summary of the method: as §1
Trypanosoma brucei [7] = assay: Binding affinity to Trypanosoma brucei FT-labeled EBR1 G-quadruplex DNA at 3 uM by circular dichroism spectroscopic analysis
Summary of the method: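 EBR1-FT quadruplex at 3 μM in 10 mM lithium cacodylate pH 7.2 with 100 mM KCl, titrated with ligand (ratio 1:0 to 1:10). Spectra recorded at 25 °C in a 1 cm cell, average of three scans at 100 nm/min, 2 nm bandwidth.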

[8] = Drug localization in Trypanosoma brucei nucleus at 5 uM after 30 mins by confocal microscopic analysis; type: ADME; conditions: 0.5 h
Summary of the method: (§3)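 T. brucei exposed to 5 μM compound in medium at 37 °C for 30 or 150 min. Fixed in 4% paraformaldehyde for 30 min, washed twice in cold PBS, then imaged by confocal microscopy using the compounds' intrinsic fluorescence.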

[9] = Drug localization in Trypanosoma brucei kinetoplast at 5 uM after 30 mins by confocal microscopic analysis; type: ADME; conditions: 0.5 h; summary of the method: as §3
Trypanosoma brucei [10] = assay: Drug localization in Trypanosoma brucei nucleus at 5 uM after 150 mins by confocal microscopic analysis; type: ADME; conditions: 2.5 h; summary of the method: as §3
[11] = Drug localization in Trypanosoma brucei kinetoplast at 5 uM after 150 mins by confocal microscopic analysis; type: ADME; conditions: 2.5 h; summary of the method: as §3
Danio rerio [12] = species on record: Danio rerio; assay: Acute toxicity in AB zebrafish embryo assessed as lowest observed effect concentration with mortality score of >20% at 100 uM after 96 hrs post-fertlization; conditions: in vivo; summary of the method: as §1
Danio rerio [13] = species on record: Danio rerio; assay: as §2; conditions: in vivo, 96 h; summary of the method: as §1
[14] = tested on: human telomeric hTel G-quadruplex DNA (Homo sapiens); assay: Binding affinity to FT-labeled human telomeric hTel G-quadruplex DNA assessed as change in melting temperature at 2 uM at pH 7.2 by FRET melting assay

Compound	IC50 [1]	IC50 (Leishmania major)	IC50 (MRC5)	IC50 (Plasmodium falciparum)	selectivity ratio [2]	selectivity ratio [3]	selectivity ratio [4]	NOAEL (Danio rerio [5])	LC50 at 96 h [6]	Activity (Trypanosoma brucei [7])	Drug uptake [8]	Drug uptake [9]	Drug uptake (Trypanosoma brucei [10])	Drug uptake [11]	MTC (Danio rerio [12])	LC50 (Danio rerio [13])	ΔTm [14]
CC(=O)N[C@@H]1[C@@H](O)[C@H](O)[C@@H](CO)O[C@H]1n1cc(CNc2cc3c4c(ccc5c4c2C(=O)N(CCCN(C)C)C5=O)C(=O)N(CCCN(C)C)C3=O)nn1	0.089 µM	1.04 µM	0.51 µM	0.36 µM	0.5	5.7	1.4	100 µM	> 1000 µM	–	–	–	–	–	–	–	–
CCCNc1cc2c3c(ccc4c3c1C(=O)N(CCCN(C)C)C4=O)C(=O)N(CCCN(C)C)C2=O	–	0.034 µM	0.36 µM	0.091 µM	–	–	4	100 µM	–	Active	Active	Active	Active	Active	1000 µM	410 µM	19 °C
CN(C)CCCN1C(=O)c2ccc3c4c(c(NCc5cn([C@@H]6O[C@H](CO)[C@@H](O)[C@H](O)[C@H]6O)nn5)cc(c24)C1=O)C(=O)N(CCCN(C)C)C3=O	0.024 µM	0.244 µM	1.15 µM	1.35 µM	–	–	0.9	100 µM	> 1000 µM	–	–	–	–	–	–	–	–
C[n+]1ccc(-c2c3nc(c(-c4cc[n+](C)cc4)c4ccc([nH]4)c(-c4cc[n+](C)cc4)c4nc(c(-c5cc[n+](C)cc5)c5ccc2[nH]5)C=C4)C=C3)cc1	> 10 µM	20.8 µM	> 25 µM	> 25 µM	> 1.7	–	–	–	–	–	–	–	–	–	–	–	–
CN(C)CCCN1C(=O)c2ccc3c4c(c(NCc5cn(CCO[C@@H]6O[C@H](CO)[C@@H](O)[C@H](O)[C@H]6O)nn5)cc(c24)C1=O)C(=O)N(CCCN(C)C)C3=O	–	0.537 µM	0.71 µM	0.275 µM	–	–	2.6	100 µM	> 1000 µM	Active	Active	Active	Active	Active	–	–	10 °C
CN(C)c1ccc(Nc2c3ccc(NC(=O)CCN4CCCC4)cc3nc3cc(NC(=O)CCN4CCCC4)ccc23)cc1	5.51 µM	12.7 µM	8.33 µM	9.7 µM	0.7	1.5	0.9	–	–	–	–	–	–	–	–	–	–
CN(C)CCCN1C(=O)c2ccc3c4c(c(NCc5cn(CCO[C@H]6O[C@H](CO)[C@@H](O)[C@H](O)[C@@H]6O)nn5)cc(c24)C1=O)C(=O)N(CCCN(C)C)C3=O	0.021 µM	0.306 µM	0.81 µM	0.18 µM	2.6	38.6	4.5	100 µM	> 1000 µM	–	–	–	–	–	–	–	–
C[C@H]1O[C@@H](n2cc(CNc3cc4c5c(ccc6c5c3C(=O)N(CCCN(C)C)C6=O)C(=O)N(CCCN(C)C)C4=O)nn2)[C@H](O)[C@@H](O)[C@@H]1O	0.017 µM	0.184 µM	0.91 µM	0.225 µM	4.9	53.5	4	100 µM	–	–	–	–	–	–	–	170 µM	–
CCCCCCCCCCCCCCCCOP(=O)([O-])OCC[N+](C)(C)C [MILTEFOSINE]	–	6.07 µM	–	–	–	–	–	–	–	–	–	–	–	–	–	–	–
NCCOc1cc(C(=O)Nc2cc(OCCN)c3ccccc3n2)nc(C(=O)Nc2cc(OCCN)c3ccccc3n2)c1 [PYRIDOSTATIN]	7.82 µM	5 µM	5.38 µM	2.65 µM	1.1	0.7	2	–	–	–	–	–	–	–	–	–	–

Source: ChEMBL document CHEMBL4024795, “G-Quadruplex Identification in the Genome of Protozoan Parasites Points to Naphthalene Diimide Ligands as New Antiparasitic Agents” (J Med Chem, 2018)
